Experimental data collected from several papers.
Protocols differ between the studies behind these lines.
Target: Phosphatidylinositol 4-phosphate 5-kinase type-1 gamma (PIP5K1C, Homo sapiens, UniProt O60331)

C[C@@H]1CN(c2cc(-c3n[nH]c4ccc(OC5(C)CC5)cc34)ncn2)C[C@H](C)O1
remaining binding (cell-free assay, competition with immobilised ligand; 0.1 µM): 92%

FC(F)(F)Oc1cccc(-c2cnc3ccc(-c4ccncc4)nn23)c1
remaining binding (cell-free assay, competition with immobilised ligand; 5 µM): 47%

CNC(=O)[C@@H]1CC[C@@H](n2c(-c3ccc4cnccc4c3)nc3ccc(C(=O)NCc4cccc(C(N)=O)c4)cc32)C1
remaining binding (binding, competition with immobilised ligand; 1 µM): 80%

CC1CCCN1c1nccc(-c2cnn3ncccc23)n1 (stereo not shown)
remaining binding (binding; 1 µM): 74%

Nc1ncc2c(n1)-c1c([nH]c3ccc(C#CC4CC4)cc13)CCCC2
remaining binding (binding, competition with immobilised ligand; 1 µM): 57%

N[C@H]1CCN(c2nccc(-c3cnn4ncccc34)n2)C1
remaining binding (binding; 1 µM): 63%

O=C(c1ccc(Nc2nccc(-c3cc4ccccc4s3)n2)cc1)N1CCC(N2CCCC2)CC1
remaining binding (binding, competition with immobilised ligand; 1 µM): 13%

N#CC1(c2ccccn2)CCN(Cc2cc(C(=O)N3CCCC3)c(=O)n3ccccc23)CC1
remaining binding (cell-free assay, competition with immobilised ligand; 1 µM): 68%

CN(C)c1nccc(-c2cnc3ncccn23)n1
remaining binding (binding; 1 µM): 100%

CCOCCn1cc(C(=O)Nc2ccc(-n3nc(-c4cccnc4)cc3C(F)(F)F)cn2)ccc1=O
remaining binding (cell-free assay, competition with immobilised ligand; 1 µM): 100%

F[C@@H]1CCN(c2nccc(-c3cnn4ncccc34)n2)C1
remaining binding (binding; 1 µM): 100%

O=C(NCC1CCOCC1)c1n[nH]cc1NC(=O)c1c(F)cccc1F
remaining binding (binding, competition with immobilised ligand; 1 µM): 55%

O=C(NCCCN1CCOCC1)c1ccc(Nc2ncc(Cl)c(-c3ccc(Cl)s3)n2)cc1
remaining binding (binding, competition with immobilised ligand; 1 µM): 59%

O=C(N[C@H]1CCCCC/C=C\C2C[C@@]2(C(=O)O)NC(=O)[C@@H]2C[C@@H](Oc3ccncc3)CN2C1=O)OC1CCCC1 (stereo partly shown)
remaining binding (binding, competition with immobilised ligand; 1 µM): 100%

Cc1cnn2ncc(-c3ccnc(N(C)C)n3)c2c1
remaining binding (binding; 1 µM): 100%

O=C(c1ccc(Nc2ncc(Cl)c(-c3ccc(Cl)s3)n2)cc1)N1CCC(N2CCCC2)CC1
remaining binding (binding, competition with immobilised ligand; 1 µM): 72%

O=C(O)c1cc(-c2ccc(C3CCNCC3)cc2)c2ccc(-c3ccc(C(F)(F)F)cc3)cc2c1
remaining binding (cell-free assay, competition with immobilised ligand; 1 µM): 100%

C[C@@H]1CCN(c2nccc(-c3cnn4ncccc34)n2)C1
remaining binding (binding; 1 µM): 99%

COc1cnc(Nc2cccc(S(N)(=O)=O)c2)nc1N1CCN(c2ccccc2)C(=O)C1
remaining binding (binding, competition with immobilised ligand; 1 µM): 95%
